Results reported in ChEMBL document CHEMBL3232717 (J Med Chem, 2014).
pIC50: −log10 of the molar value.

Key:
[1] = target: T1, Prolyl endopeptidase (Homo sapiens, UniProt P48147); assay: Inhibition of PEP (unknown origin)
T1 sequence (P48147 whole entry): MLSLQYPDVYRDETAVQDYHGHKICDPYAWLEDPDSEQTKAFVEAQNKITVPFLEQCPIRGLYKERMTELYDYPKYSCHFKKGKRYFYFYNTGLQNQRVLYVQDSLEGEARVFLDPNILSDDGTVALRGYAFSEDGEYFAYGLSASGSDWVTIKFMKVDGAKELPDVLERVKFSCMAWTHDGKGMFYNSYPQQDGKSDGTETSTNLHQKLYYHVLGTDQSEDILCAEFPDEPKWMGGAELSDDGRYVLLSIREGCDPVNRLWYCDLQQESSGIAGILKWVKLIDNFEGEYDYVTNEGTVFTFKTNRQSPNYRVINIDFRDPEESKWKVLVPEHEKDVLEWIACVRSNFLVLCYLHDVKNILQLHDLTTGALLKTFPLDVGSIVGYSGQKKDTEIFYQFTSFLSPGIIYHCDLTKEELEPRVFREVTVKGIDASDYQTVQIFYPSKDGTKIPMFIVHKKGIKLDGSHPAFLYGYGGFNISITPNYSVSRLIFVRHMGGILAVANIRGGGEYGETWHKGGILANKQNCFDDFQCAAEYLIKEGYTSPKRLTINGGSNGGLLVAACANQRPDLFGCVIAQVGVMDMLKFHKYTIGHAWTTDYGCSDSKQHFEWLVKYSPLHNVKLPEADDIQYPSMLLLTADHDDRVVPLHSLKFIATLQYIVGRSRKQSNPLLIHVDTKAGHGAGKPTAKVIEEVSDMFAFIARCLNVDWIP

[2] = target: Dipeptidyl peptidase 8 (Homo sapiens, UniProt Q6V1X1); assay: Inhibition of DPP8 (unknown origin)
[3] = target: Dipeptidyl peptidase 9 (Homo sapiens, UniProt Q86TI2); assay: Inhibition of DPP9 (unknown origin)
[4] = Inhibition of potassium channel IKr (unknown origin)
[5] = target: Voltage-dependent L-type calcium channel subunit alpha-1C (Homo sapiens, UniProt Q13936); assay: Inhibition of Cav1.2 (unknown origin)
[6] = target: Sodium channel protein type 5 subunit alpha (Homo sapiens, UniProt Q14524); assay: Inhibition of Nav1.5 (unknown origin)
Outline: (§1)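 Cardiac ion channel panel run on PatchXpress, testing functional currents (hERG/IKr, INa, ICaL) up to 30 μM. IKr was additionally assessed by nonfunctional MK-499 displacement binding.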

[7] = test system: Plasma; assay: Plasma concentration in mouse at 0.3 mg/kg, po; type: ADME, organism-based; parameters: dose 0.3 mg/kg, route oral; settings: in vivo
Outline: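 Lean mice dosed orally 1 h before an oral dextrose challenge (OGTT); plasma drug concentration measured alongside plasma DPP-4 activity in the accompanying pharmacodynamic study.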

[8] = target: Dipeptidyl peptidase 4 (Mus musculus, UniProt P28843); assay: Inhibition of DPP4 in mouse plasma
Outline: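 Plasma DPP-4 inhibition measured in 50% mouse plasma; IC50 read-out.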

[9] = Unbound fraction in CD-1 mouse plasma at 1 to 100 uM; type: ADME, cell-free
Outline: (§2)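 Radiolabelled ([3H]) compound added to plasma at 1, 10 and 100 μM; mean percentage unbound reported for each species.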

[10] = Unbound fraction in Sprague-Dawley rat plasma at 1 to 100 uM; type: ADME, cell-free; outline: as §2
[11] = Unbound fraction in beagle dog plasma at 1 to 100 uM; type: ADME, cell-free, Canis lupus familiaris; outline: as §2
[12] = Unbound fraction in human plasma at 1 to 100 uM; type: ADME, cell-free; outline: as §2
[13] = Ratio of drug level in brain to plasma in CD-1 mouse
[14] = Ratio of drug level in brain to plasma in Sprague-Dawley rat
[15] = Ratio of drug level in brain to plasma in beagle dog
[16] = Ratio of drug level in brain to plasma in human
[17] = test system: Salmonella typhimurium; assay: Genotoxicity in Salmonella typhimurium by Ames mutagenicity test; type: toxicity, organism-based; settings: salmonella enterica subsp. enterica serovar typhimurium
[18] = target: Voltage-gated L-type calcium channel (Homo sapiens, UniProt Q13936+Q13698+Q01668+O60840); assay: Effect on L-type Ca2+ channel (unknown origin) up to 30 uM; outline: as §1
[19] = test system: Rattus norvegicus; assay: Toxicity in rat assessed as mortality at 100 mg/kg/day, po for 14 days; type: organism-based; parameters: route oral; settings: in vivo, 336 h
Outline: (§3)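 Exploratory 14-day oral safety study in male rats, dosed daily. Endpoints were mortality, physical signs observed over the dosing period, and clinical pathology parameters, including glucose and triglycerides.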

[20] = test system: Rattus norvegicus; assay: Toxicity in rat assessed as physical signs at 100 mg/kg/day, po for 14 days; type: organism-based; parameters: route oral; settings: in vivo, 336 h; outline: as §3
[21] = test system: Rattus norvegicus; assay: Toxicity in rat assessed as decrease in glucose level at 100 mg/kg/day, po for 14 days; type: organism-based; parameters: route oral; settings: in vivo, 336 h; outline: as §3
[22] = test system: Rattus norvegicus; assay: Toxicity in rat assessed as decrease in triglyceride level at 100 mg/kg/day, po for 14 days; type: organism-based; parameters: route oral; settings: in vivo, 336 h; outline: as §3
[23] = test system: Rattus norvegicus; assay: Toxicity in rat assessed as decrease in cholesterol level at 100 mg/kg/day, po for 14 days; type: organism-based; parameters: route oral; settings: in vivo, 336 h; outline: as §3
[24] = AUC (0 to 24 hrs) in rat at 100 mg/kg/day, po administered for 14 days; type: ADME, organism-based; parameters: dose 100 mg/kg/day, time < 24 hr, route oral; settings: plasma
Outline: (§4)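 Exploratory 14-day oral safety study in male rats dosed at 100 mg/kg/day; AUC(0-24h), Cmax and Tmax determined.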

[25] = Cmax in rat at 100 mg/kg/day, po administered for 14 days; type: ADME, organism-based; parameters: dose 100 mg/kg/day, route oral; settings: in vivo; outline: as §4
[26] = Tmax in rat at 100 mg/kg/day, po administered for 14 days; type: ADME, organism-based; parameters: route oral; settings: in vivo; outline: as §4
[27] = target: Dipeptidyl peptidase 2 (Homo sapiens, UniProt Q9UHL4); assay: Inhibition of QPP (unknown origin)
[28] = target: T2, Prolyl endopeptidase FAP (Homo sapiens, UniProt Q12884); assay: Inhibition of FAP (unknown origin)
T2 sequence (Q12884 whole entry): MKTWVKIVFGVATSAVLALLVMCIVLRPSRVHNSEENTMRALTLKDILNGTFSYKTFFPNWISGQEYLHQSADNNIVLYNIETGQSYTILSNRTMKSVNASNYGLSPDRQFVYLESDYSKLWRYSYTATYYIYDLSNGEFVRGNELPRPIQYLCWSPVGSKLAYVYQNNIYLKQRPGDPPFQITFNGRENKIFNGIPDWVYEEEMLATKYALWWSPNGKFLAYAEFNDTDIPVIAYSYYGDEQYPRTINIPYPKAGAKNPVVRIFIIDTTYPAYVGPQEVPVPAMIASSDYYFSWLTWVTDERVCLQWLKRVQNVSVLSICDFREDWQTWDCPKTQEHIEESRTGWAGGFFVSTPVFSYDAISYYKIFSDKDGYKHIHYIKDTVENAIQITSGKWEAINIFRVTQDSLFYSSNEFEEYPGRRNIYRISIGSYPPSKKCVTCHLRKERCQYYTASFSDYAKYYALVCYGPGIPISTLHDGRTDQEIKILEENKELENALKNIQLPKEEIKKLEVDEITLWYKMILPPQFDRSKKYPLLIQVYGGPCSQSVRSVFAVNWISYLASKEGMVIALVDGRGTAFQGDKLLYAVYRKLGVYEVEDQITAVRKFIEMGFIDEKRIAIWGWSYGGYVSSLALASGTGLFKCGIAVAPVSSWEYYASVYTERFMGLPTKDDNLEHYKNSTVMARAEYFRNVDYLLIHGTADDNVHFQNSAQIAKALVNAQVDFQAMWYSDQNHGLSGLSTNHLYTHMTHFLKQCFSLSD

[29] = species: Mus musculus; assay: animal or person; settings: Blood, po, 1 h, read-out: INH
[30] = species: Mus musculus; assay: animal or person; settings: Blood, po, 1 h, read-out: INH; remark: listed apart in the source
[31] = species: Mus musculus; assay: animal or person; settings: Plasma, po, read-out: INH

Sequence of Voltage-dependent L-type calcium channel subunit alpha-1C (Q13936 whole entry): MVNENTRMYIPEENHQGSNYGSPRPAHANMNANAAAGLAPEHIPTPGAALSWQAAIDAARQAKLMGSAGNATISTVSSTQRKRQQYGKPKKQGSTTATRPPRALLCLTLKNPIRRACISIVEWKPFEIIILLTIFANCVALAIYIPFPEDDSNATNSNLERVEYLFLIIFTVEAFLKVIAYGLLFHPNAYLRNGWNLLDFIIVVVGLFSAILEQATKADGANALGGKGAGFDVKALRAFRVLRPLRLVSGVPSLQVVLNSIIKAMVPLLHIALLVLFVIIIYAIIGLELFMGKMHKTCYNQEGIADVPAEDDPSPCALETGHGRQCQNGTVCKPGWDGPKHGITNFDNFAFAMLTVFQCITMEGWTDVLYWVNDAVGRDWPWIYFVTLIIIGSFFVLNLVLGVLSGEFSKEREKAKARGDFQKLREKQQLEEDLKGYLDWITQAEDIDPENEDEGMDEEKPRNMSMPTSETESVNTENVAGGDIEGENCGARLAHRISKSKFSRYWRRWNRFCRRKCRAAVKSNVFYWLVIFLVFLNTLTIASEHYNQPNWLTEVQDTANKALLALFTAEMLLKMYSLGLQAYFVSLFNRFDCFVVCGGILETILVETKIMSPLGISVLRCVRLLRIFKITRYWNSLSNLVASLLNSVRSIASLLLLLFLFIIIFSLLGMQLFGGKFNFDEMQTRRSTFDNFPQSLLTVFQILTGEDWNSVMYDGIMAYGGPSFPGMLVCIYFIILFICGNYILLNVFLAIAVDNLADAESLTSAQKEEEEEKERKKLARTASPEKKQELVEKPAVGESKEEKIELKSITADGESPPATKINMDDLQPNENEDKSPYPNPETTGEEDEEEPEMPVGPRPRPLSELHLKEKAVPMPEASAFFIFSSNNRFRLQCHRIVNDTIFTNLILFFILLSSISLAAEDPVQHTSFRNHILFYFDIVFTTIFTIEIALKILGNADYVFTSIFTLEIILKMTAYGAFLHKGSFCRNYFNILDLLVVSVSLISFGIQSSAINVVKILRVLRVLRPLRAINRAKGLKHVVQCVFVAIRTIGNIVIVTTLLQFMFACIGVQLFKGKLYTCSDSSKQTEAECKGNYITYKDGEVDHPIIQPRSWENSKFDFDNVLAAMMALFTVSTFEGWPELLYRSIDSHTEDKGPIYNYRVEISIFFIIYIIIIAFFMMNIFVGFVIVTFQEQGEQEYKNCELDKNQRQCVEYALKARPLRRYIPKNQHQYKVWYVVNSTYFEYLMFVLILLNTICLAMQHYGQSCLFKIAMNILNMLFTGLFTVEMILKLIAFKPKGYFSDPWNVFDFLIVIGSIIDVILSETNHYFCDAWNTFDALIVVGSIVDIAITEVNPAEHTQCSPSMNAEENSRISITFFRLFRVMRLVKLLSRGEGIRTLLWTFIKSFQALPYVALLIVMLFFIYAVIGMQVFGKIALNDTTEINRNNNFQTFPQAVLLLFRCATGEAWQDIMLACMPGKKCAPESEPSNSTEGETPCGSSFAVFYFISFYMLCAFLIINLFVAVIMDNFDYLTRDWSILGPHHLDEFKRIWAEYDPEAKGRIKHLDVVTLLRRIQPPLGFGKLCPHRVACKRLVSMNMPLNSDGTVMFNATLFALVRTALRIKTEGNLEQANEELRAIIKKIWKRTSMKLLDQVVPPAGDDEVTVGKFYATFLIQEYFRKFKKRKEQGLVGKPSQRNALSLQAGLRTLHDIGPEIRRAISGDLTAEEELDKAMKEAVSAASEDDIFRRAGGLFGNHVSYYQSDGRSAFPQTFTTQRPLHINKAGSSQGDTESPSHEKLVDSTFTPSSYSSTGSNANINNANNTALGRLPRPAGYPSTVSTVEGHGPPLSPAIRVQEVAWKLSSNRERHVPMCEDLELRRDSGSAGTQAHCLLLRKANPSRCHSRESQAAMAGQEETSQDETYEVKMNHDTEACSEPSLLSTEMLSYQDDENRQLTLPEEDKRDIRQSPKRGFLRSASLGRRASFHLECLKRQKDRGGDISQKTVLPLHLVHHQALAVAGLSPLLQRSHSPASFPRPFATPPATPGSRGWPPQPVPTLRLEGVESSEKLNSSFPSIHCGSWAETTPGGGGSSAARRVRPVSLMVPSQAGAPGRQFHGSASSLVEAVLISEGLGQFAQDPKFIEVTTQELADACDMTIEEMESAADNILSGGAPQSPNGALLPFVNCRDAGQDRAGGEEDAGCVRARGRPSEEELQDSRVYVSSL
Sequence of Dipeptidyl peptidase 9 (Q86TI2 whole entry): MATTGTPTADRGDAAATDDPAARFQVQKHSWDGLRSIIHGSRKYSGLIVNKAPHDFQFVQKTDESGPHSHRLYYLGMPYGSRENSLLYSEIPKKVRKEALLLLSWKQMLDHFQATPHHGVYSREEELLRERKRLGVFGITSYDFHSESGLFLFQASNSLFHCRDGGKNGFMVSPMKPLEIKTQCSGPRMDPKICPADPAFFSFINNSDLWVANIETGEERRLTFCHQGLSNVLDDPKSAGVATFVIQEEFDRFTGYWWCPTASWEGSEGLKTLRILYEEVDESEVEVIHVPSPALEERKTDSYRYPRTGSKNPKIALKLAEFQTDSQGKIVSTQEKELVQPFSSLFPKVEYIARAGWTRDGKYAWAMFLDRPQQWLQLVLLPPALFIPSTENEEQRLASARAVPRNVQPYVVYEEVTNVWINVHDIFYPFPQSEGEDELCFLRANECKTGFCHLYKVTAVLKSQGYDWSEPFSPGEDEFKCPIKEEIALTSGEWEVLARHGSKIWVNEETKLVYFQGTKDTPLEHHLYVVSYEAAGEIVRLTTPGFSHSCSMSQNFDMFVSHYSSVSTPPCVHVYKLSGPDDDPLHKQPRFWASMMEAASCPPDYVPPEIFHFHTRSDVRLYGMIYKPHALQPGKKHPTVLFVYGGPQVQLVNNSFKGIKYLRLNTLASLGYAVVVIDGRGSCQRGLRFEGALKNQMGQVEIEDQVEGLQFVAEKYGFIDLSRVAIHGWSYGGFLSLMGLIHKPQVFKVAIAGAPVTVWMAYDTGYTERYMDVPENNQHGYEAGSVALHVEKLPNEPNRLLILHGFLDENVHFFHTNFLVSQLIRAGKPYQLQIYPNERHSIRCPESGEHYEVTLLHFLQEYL
Sequence of Dipeptidyl peptidase 8 (Q6V1X1 whole entry): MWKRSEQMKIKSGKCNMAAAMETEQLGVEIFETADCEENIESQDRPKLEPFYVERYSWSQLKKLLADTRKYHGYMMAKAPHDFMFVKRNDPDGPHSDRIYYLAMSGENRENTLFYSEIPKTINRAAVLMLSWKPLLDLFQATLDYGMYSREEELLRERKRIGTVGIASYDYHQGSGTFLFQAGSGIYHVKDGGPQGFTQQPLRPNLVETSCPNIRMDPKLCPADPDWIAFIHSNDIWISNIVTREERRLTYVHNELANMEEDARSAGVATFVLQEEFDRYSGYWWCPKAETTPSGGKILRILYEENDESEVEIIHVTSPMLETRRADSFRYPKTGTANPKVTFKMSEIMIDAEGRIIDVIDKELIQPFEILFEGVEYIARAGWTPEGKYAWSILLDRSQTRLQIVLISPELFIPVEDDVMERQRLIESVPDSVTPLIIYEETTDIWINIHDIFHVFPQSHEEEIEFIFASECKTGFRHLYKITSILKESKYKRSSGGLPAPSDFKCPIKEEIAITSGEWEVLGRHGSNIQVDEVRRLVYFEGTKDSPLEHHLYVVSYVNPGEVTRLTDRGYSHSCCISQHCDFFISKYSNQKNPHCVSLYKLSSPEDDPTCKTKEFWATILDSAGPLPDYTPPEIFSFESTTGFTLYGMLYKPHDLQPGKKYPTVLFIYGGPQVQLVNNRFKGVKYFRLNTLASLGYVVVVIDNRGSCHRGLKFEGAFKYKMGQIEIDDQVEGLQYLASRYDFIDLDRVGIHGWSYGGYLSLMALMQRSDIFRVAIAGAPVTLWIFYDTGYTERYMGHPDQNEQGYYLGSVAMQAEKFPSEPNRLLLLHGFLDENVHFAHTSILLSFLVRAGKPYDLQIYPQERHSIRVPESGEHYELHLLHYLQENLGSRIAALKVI
Sequence of Dipeptidyl peptidase 4 (P28843 whole entry): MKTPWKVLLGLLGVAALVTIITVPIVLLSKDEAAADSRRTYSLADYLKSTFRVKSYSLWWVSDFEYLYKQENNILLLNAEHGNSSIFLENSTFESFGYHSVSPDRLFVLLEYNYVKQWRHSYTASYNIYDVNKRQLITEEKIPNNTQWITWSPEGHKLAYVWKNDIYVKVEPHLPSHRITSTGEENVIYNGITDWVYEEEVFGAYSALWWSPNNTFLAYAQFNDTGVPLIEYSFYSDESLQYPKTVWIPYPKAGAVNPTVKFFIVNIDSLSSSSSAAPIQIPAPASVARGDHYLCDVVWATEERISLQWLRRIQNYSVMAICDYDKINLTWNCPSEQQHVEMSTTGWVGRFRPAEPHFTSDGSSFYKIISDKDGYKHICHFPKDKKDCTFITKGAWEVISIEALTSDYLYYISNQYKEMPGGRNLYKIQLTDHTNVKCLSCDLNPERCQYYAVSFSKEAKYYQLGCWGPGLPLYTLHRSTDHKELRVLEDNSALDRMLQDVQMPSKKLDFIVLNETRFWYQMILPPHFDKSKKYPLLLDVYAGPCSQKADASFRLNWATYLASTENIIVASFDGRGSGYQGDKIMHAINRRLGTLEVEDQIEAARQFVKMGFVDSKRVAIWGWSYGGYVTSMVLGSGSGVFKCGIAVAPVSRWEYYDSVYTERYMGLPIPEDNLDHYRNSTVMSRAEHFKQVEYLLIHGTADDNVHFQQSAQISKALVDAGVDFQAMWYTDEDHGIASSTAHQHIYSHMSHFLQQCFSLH

## CS(=O)(=O)n1cc2c(n1)CN([C@H]1CO[C@H](c3cc(F)ccc3F)[C@@H](N)C1)C2 [OMARIGLIPTIN]
[1]
  pIC50: < 4.17
[2]
  pIC50: < 4.17
[3]
  pIC50: < 4.17
[4]
  pIC50: < 4.52
[5]
  pIC50: < 4.52
[6]
  pIC50: < 4.52
[7]
  concentration: 0.521 µM
[8]
  pIC50: 7.36
[9]
  fraction unbound at up to 100 µM: 0.38
[10]
  fraction unbound at up to 100 µM: 0.15
[11]
  fraction unbound at up to 100 µM: 0.43
[12]
  fraction unbound at up to 100 µM: 0.68
[13]
  Kp: 0.6
[14]
  Kp: 0.6
[15]
  Kp: 0.6
[16]
  Kp: 0.6
[17]
  Activity: Non-toxic
[18]
  Activity: Not Active
[19]
  Activity: Non-toxic
[20]
  Activity: Non-toxic
[21]
  Activity: Toxic
[22]
  Activity: Toxic
[23]
  Activity: Toxic
[24]
  AUC at 24 h: 5000 µM·h
[25]
  Cmax: 371 µM
[26]
  Tmax: 2 h
[27]
  pIC50: < 4.17
[28]
  pIC50: < 4.17
[29]
  inhibition in vivo at 0.01 mg/kg: 7%
[30]
  inhibition in vivo at 0.3 mg/kg: 51%
[31]
  inhibition in vivo at 0.3 mg/kg: 85%
